Among the data in ChEMBL document CHEMBL1156931, “Discovery of novel fibroblast growth factor receptor 1 kinase inhibitors by structure-based virtual screening” (J Med Chem, 2010) are IC50 values, retold here.

Test [1] has as its target Fibroblast growth factor receptor 1 (Homo sapiens, UniProt P11362). Kind of test: Inhibition of FGFR1. To be noted: for pIC50: read-out: IC50.
Test [2] deals with Proto-oncogene tyrosine-protein kinase Src (Homo sapiens, UniProt P12931). Kind of test: Inhibition of SRC.
Sequence of Proto-oncogene tyrosine-protein kinase Src (P12931 2-536 limits assumed): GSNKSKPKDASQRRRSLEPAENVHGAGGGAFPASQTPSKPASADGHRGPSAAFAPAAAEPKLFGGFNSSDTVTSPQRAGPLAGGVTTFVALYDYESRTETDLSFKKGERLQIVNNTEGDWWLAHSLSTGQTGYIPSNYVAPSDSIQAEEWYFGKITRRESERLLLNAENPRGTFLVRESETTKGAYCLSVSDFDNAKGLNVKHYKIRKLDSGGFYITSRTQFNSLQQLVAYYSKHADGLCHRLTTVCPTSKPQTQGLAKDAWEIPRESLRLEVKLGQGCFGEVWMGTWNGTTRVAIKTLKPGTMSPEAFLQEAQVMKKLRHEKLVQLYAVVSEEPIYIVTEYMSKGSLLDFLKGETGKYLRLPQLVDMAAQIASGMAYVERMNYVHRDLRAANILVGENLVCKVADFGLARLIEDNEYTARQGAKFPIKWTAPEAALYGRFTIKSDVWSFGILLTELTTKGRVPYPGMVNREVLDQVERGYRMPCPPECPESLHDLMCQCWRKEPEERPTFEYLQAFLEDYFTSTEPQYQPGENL
The target in test [3] is T1, Insulin receptor (Homo sapiens, UniProt P06213).
T1 sequence (P06213 28-758 limits assumed): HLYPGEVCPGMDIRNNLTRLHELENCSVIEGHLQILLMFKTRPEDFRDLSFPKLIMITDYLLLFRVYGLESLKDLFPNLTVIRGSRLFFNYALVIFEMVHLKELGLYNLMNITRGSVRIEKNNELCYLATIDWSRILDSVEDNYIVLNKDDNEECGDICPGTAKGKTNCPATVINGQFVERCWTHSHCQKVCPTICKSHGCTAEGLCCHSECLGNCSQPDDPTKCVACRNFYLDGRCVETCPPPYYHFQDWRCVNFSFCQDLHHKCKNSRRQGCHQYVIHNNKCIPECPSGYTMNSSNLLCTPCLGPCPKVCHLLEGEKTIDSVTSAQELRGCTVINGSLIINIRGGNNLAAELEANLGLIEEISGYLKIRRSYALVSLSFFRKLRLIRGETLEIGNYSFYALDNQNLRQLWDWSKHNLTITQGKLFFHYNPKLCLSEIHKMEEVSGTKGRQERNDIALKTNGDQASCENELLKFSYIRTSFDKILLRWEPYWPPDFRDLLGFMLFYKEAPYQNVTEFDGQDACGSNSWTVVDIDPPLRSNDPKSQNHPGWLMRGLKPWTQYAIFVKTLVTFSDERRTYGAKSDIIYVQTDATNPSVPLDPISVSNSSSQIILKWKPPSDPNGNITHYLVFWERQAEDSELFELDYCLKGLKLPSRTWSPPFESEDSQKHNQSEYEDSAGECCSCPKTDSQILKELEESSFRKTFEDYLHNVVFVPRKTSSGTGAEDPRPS
T1 sequence (P06213 763-1382 limits assumed): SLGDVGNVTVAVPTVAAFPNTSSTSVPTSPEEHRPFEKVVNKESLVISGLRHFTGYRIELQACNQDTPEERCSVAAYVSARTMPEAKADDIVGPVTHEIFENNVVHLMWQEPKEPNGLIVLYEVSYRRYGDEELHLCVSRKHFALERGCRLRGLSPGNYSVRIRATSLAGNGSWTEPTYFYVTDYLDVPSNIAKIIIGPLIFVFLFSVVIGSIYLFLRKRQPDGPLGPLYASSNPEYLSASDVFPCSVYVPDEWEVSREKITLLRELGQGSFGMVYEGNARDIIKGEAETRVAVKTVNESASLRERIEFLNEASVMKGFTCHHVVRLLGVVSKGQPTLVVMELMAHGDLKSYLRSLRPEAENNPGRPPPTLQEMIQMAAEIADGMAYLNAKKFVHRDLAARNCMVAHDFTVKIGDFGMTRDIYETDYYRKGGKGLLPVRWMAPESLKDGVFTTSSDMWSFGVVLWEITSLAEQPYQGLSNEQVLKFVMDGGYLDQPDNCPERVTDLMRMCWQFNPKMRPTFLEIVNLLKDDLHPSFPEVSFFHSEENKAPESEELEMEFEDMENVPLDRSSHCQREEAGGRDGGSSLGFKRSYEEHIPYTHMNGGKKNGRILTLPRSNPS
In test [4] the target is Epidermal growth factor receptor (Homo sapiens, UniProt P00533). As to the kind of experiment: Inhibition of EGFR. Put shortly: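 Commercially sourced EGFR enzyme was tested in an AlphaScreen format. Kinase, biotinylated peptide, ATP and inhibitor were combined across 10 wells, typically 0.01 µM to 250 µM inhibitor. Phosphorylation ran for 30 min and was stopped with EDTA. Phosphopeptide was detected with anti-phosphotyrosine acceptor beads and streptavidin donor beads.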
Sequence of Epidermal growth factor receptor (P00533 whole entry): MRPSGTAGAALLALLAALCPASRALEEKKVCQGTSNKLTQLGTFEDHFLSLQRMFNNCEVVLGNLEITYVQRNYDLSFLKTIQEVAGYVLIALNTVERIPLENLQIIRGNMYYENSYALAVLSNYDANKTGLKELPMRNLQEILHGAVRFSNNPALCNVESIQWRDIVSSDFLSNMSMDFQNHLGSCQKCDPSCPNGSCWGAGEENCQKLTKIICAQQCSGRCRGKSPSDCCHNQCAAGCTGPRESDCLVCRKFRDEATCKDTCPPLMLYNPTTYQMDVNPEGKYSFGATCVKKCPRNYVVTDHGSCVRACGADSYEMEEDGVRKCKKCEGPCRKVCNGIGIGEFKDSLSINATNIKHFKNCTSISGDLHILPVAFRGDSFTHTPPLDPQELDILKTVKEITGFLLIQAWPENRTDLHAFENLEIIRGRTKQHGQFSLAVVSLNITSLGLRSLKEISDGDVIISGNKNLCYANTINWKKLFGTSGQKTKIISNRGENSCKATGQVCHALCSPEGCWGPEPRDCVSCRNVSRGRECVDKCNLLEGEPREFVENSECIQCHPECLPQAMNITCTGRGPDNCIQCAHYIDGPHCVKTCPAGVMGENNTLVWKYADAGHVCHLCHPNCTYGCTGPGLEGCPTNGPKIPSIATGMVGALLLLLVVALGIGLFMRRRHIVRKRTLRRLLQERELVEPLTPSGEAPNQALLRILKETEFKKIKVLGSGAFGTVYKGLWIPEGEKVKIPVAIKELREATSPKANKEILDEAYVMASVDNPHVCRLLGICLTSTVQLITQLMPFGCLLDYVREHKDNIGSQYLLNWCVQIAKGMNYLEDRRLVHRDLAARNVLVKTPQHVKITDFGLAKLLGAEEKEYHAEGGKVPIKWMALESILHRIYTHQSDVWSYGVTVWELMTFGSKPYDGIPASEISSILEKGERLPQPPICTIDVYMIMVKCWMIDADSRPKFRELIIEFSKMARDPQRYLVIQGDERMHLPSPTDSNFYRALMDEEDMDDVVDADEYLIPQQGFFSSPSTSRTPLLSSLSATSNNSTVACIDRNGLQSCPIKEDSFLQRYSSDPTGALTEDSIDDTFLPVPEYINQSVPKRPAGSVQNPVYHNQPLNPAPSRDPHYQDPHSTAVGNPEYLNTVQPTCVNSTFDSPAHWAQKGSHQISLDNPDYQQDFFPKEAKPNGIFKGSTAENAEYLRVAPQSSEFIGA

The target of test [5] is T1, Insulin receptor. The source holds these as a separate data set.

Structures are written as SMILES. pIC50: −log10 of the molar value.

Sequence of Fibroblast growth factor receptor 1 (P11362 whole entry): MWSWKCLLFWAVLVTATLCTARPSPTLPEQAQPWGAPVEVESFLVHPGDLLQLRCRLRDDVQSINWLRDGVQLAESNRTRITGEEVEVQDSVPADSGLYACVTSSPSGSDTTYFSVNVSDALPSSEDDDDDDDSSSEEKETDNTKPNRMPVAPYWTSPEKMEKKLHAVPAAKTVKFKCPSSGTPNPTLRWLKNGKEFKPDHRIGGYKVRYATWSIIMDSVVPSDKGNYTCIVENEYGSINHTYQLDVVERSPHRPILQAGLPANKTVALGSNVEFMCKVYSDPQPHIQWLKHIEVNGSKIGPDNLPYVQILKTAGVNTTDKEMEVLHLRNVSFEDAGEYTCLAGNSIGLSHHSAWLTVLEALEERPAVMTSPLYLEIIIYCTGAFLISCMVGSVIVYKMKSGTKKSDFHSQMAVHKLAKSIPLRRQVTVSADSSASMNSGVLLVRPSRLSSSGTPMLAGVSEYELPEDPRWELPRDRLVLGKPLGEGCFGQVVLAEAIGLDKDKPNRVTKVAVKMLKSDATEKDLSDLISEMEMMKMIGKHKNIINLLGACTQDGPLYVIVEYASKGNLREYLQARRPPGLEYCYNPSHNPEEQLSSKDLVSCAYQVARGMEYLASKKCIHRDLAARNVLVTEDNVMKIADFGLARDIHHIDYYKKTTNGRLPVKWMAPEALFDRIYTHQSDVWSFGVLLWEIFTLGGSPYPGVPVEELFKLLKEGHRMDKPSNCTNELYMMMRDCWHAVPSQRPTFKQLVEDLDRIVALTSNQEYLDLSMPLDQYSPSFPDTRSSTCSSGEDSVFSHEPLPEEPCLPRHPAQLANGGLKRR

As for `COc1ccc(-c2nc(=O)c3c4c(sc3[nH]2)CC(C)CC4)cc1OC` (stereo not given), the IC50 entry in test [1] is “Not Active”.

A word on the pIC50: it is the IC50 on a negative log10 scale, so that one unit is a factor of ten. Turning to `COc1cc(-c2nc3sc4cc(C)ccc4c3c(=O)[nH]2)ccc1OCC(=O)O`, in test [1], the negative logarithm of the IC50 (pIC50) was 5.40.

Regarding `COc1cc(C2C=C(Nc3ccccc3)C(=O)N2c2ccccc2)ccc1O` (stereo not given), the IC50 result in test [1] is “Not Active”.

With `COc1cc(-c2nc3sc4c(c3c(=O)[nH]2)CCC(C)C4)ccc1OCC(=O)O` (stereo not given), in test [1], the negative-log IC50 (pIC50) was 4.30.

In the case of `COCc1cc(/C=C2\NC(=S)NC2=O)ccc1OCCCOc1cc(C)cc(C)c1`, the pIC50 in test [1] was 2.48.

Regarding `COc1cc(/C=C2\NC(=S)NC2=O)ccc1OCCCOc1cc(C)cc(C)c1`, the IC50 entry in test [1] is “Not Active”.

`COc1ccc2cc(C3(C)NC(=O)N(Cc4ccc(F)cc4Cl)C3=O)ccc2c1` (stereo not given): the IC50 entry in test [1] is given as “Not Active”.

Turning to `CCc1ccc(OCCCOc2ccc(/C=C3\SC(=O)NC3=O)cc2)cc1`, the IC50 entry in test [1] is recorded as “Not Active”.

With `CCOC(=O)CNc1ccccc1-c1nc2ccccc2[nH]c1=O`, in test [1], the IC50 entry is “Not Active”.

Take `COc1cc(/C=C2\NC(=S)NC2=O)ccc1OCCCOc1ccc(Cl)cc1`: the IC50 result in test [1] is “Not Active”.

Take `Cc1ccc(C2(C)NC(=O)N(Cc3ccc(F)cc3)C2=O)cc1` (stereo not given): the IC50 entry in test [1] is reported as “Not Active”.

Take `COc1ccc2cc(-c3nc4cccc(C)n4c3NC3CCCC3)c(=O)[nH]c2c1`: in test [1], the IC50 result is recorded as “Not Active”.

Regarding `COc1cc(/C=C2\SC(=N)NC2=O)ccc1OCCCOc1cc(C)cc(C)c1`, the pIC50 in test [2] was 5.00; in test [3] it was 4.33; in test [4] it was 4.25; in test [1] it was 4.64.

Consider `O=c1[nH]c2ccc(NCc3cccc(OCc4ccccc4)c3)cc2[nH]1`, for which the IC50 entry in test [1] is given as “Not Active”.

As to `COc1ccc(-c2nc(NC(C)=O)c3c(=O)oc4ccc(Cl)cc4c3n2)cc1`, the IC50 result in test [1] is given as “Not Active”.

For the molecule `C=C1c2ccccc2NC(=O)N1c1cccc(Cl)c1`, the IC50 entry in test [1] is recorded as “Not Active”.

Regarding `CCc1ccc2c(c1)sc1[nH]c(-c3ccc(OCC(=O)O)c(OC)c3)nc(=O)c12`, the pIC50 in test [1] is 5.26.

Take `Cc1ccc2[nH]c(=O)c3cc(C(=O)N4CCN(c5ccccn5)CC4)sc3c2c1`: the IC50 result in test [1] is reported as “Not Active”.

As for `Cc1ccc(SCCNC(=O)COC(=O)Cc2n[nH]c(=O)c3ccccc23)cc1`, the IC50 entry in test [1] was “Not Active”.

As to `COc1cc(-c2nc(=O)c3c([nH]2)sc2cc(C(F)(F)F)ccc23)ccc1OCC(=O)O`, in test [1], the IC50 entry is on record as “Not Active”.

On to `COc1cc(/C=C2\NC(=S)NC2=O)ccc1OCCCOc1ccccc1Cl`, for which the IC50 entry in test [1] is “Not Active”.

Take `Cc1ccc2[nH]c(=O)c(-c3nc4ccc(Cl)cn4c3NCC3CCCO3)cc2c1` (stereo not given): in test [1], the IC50 result is “Not Active”.

For the molecule `C/C(=N\CC1CCCO1)C1C(=O)NC(=O)N(c2ccc(C)cc2)C1=O` (stereo not given), the IC50 entry in test [1] is “Not Active”.

As to `COc1cccc(-c2nc(=O)c3c4c(sc3[nH]2)CC(C)CC4)c1` (stereo not given), the IC50 result in test [1] is on record as “Not Active”.

With `CC(C)C(=O)Nc1nc2c(c3c1c(=O)oc1ccccc13)CCCC2`, in test [1], the IC50 result is listed as “Not Active”.

As for `CCOc1cc(/C=C2\NC(=S)NC2=O)ccc1OCCCOc1cc(C)cc(C)c1`, in test [1], the negative-log IC50 (pIC50) was 3.60.

For the molecule `O=C(NCc1n[nH]c(=O)c2ccccc12)c1ccc(Br)o1`, the IC50 entry in test [1] is listed as “Not Active”.

As for `O=C1C(Nc2ccccc2)=CC(c2cccc([N+](=O)[O-])c2)N1c1ccccc1` (stereo not given), in test [1], the IC50 entry is recorded as “Not Active”.

Take `COc1cc(/C=C2\NC(=S)NC2=O)ccc1OCCCOc1cccc(Cl)c1`: the IC50 entry in test [1] was “Not Active”.

Turning to `O=C(CSc1nc2c(c(=O)[nH]1)C1CCCCC1S2)NCc1ccco1` (stereo not given), the IC50 entry in test [1] is on record as “Not Active”.

For `O=C(CC1NC(=O)c2ccccc21)NCc1ccco1` (stereo not given), the IC50 result in test [1] is reported as “Not Active”.

In the case of `CC(CCc1ccccc1)NC(=O)COC(=O)CC1Sc2ccccc2NC1=O` (stereo not given), the IC50 entry in test [1] is recorded as “Not Active”.

On to `CC(=O)Nc1nc(-c2ccc(Cl)c(Cl)c2)nc2c1c(=O)oc1ccccc12`, for which, in test [1], the IC50 entry is recorded as “Not Active”.

For `CC(=O)Nc1nc(-c2ccc(C(C)(C)C)cc2)nc2c1c(=O)oc1ccccc12`, in test [1], the IC50 result is “Not Active”.

As for `COc1cc(-c2nc(=O)c3c([nH]2)sc2ccc(C)cc23)ccc1OCC(=O)O`, in test [5], the IC50 result is recorded as “Not Active”. In test [4], the negative-log IC50 (pIC50) was 5.62.

Turning to `COc1cc(/C=C2\NC(=S)NC2=O)ccc1OCCCOc1cccc(C)c1`, the IC50 entry in test [1] was “Not Active”.
